ChEMBL document CHEMBL1147771, “Synthesis and antibacterial activity of 9-substituted minocycline derivatives” (2006)
Converted amounts (≈) assume the structure as drawn.

Experiments:
Type in all cases: functional
[1] = test system: Staphylococcus aureus; test: Antibacterial activity against Staphylococcus aureus UBMS 90-1 carrying tetM-resistant determinant
Outline: (§1)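 Antibacterial activity determined by agar dilution.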

[2] = test system: Staphylococcus aureus; test: Antibacterial activity against Staphylococcus aureus UBMS 90-2 carrying tetM-resistant determinant; outline: as §1
[3] = test system: Staphylococcus aureus; test: Antibacterial activity against Staphylococcus aureus UBMS 90-3
Outline: (§2)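 MICs determined by agar dilution.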

[4] = test system: Staphylococcus aureus; test: Antibacterial activity against Staphylococcus aureus UBMS 88-7 carrying the tetK-resistant determinant; outline: as §1
[5] = test system: Staphylococcus aureus; test: Antibacterial activity against Staphylococcus aureus Smith; outline: as §2
[6] = test system: Enterococcus faecalis; test: Antibacterial activity against Enterococcus faecalis ATCC 29212; outline: as §2
[7] = test system: Escherichia coli; test: Antibacterial activity against Escherichia coli UBMS 88-1 carrying tetB-resistant determinant; outline: as §1
[8] = test system: Escherichia coli; test: Antibacterial activity against Minocycline sensitive Escherichia coli 88-2; outline: as §2
[9] = test system: Escherichia coli; test: Antibacterial activity against Minocylcine sensitive Escherichia coli 89-2; outline: as §2
[10] = test system: Escherichia coli; test: Antibacterial activity against Escherichia coli UBMS 89-1 carrying tetM-resistant determinant; outline: as §1
[11] = test system: Escherichia coli; test: Antibacterial activity against Minocycline sensitive Escherichia coli 90-5; outline: as §1
[12] = test system: Escherichia coli; test: Antibacterial activity against Escherichia coli UBMS 90-4 carrying tetM-resistant determinant; outline: as §1

| SMILES | MIC [1] | MIC [2] | MIC [3] | MIC [4] | MIC [5] | MIC [6] | MIC [7] | MIC [8] | MIC [9] | MIC [10] | MIC [11] | MIC [12] |
| --- | --- | --- | --- | --- | --- | --- | --- | --- | --- | --- | --- | --- |
| Cc1ccccc1C(=O)Nc1cc(N(C)C)c2c(c1O)C(O)=C1C(=O)[C@]3(O)C(O)=C(C(N)=O)C(=O)[C@@H](N(C)C)C3CC1C2 (some centres undefined) | 8 µg/mL (≈ 13.5 µM) | 2 µg/mL (≈ 3.39 µM) | 1 µg/mL (≈ 1.69 µM) | 4 µg/mL (≈ 6.77 µM) | 1 µg/mL (≈ 1.69 µM) | 2 µg/mL (≈ 3.39 µM) | 2 µg/mL (≈ 3.39 µM) | > 32 µg/mL | > 32 µg/mL |  |  |  |
| CN(C)c1cc(NC(=O)c2ccccc2)c(O)c2c1CC1CC3[C@H](N(C)C)C(=O)C(C(N)=O)=C(O)[C@@]3(O)C(=O)C1=C2O (some centres undefined) | 4 µg/mL (≈ 6.94 µM) | 4 µg/mL (≈ 6.94 µM) | 1 µg/mL (≈ 1.73 µM) | 8 µg/mL (≈ 13.9 µM) | 1 µg/mL (≈ 1.73 µM) | 4 µg/mL (≈ 6.94 µM) | > 32 µg/mL | > 32 µg/mL | > 32 µg/mL |  |  |  |
| CN(C)c1cc(NC(=O)c2cccs2)c(O)c2c1CC1CC3[C@H](N(C)C)C(=O)C(C(N)=O)=C(O)[C@@]3(O)C(=O)C1=C2O (some centres undefined) | 4 µg/mL (≈ 6.87 µM) | 4 µg/mL (≈ 6.87 µM) | 2 µg/mL (≈ 3.43 µM) | 32 µg/mL (≈ 54.9 µM) | 2 µg/mL (≈ 3.43 µM) | 8 µg/mL (≈ 13.7 µM) | > 32 µg/mL | > 32 µg/mL | > 32 µg/mL | > 32 µg/mL |  |  |
| CN(C)c1ccc(C(=O)Nc2cc(N(C)C)c3c(c2O)C(O)=C2C(=O)[C@]4(O)C(O)=C(C(N)=O)C(=O)[C@@H](N(C)C)C4CC2C3)cc1 (some centres undefined) | 16 µg/mL (≈ 25.8 µM) | 8 µg/mL (≈ 12.9 µM) | 8 µg/mL (≈ 12.9 µM) | 16 µg/mL (≈ 25.8 µM) | 4 µg/mL (≈ 6.45 µM) | 8 µg/mL (≈ 12.9 µM) | > 32 µg/mL | > 32 µg/mL | > 32 µg/mL | > 32 µg/mL |  |  |
| CN(C)CCCC(=O)Nc1cc(N(C)C)c2c(c1O)C(=O)C1=C(O)[C@]3(O)C(O)=C(C(N)=O)C(=O)[C@@H](N(C)C)C3CC1C2 (some centres undefined) | 8 µg/mL (≈ 13.7 µM) | 4 µg/mL (≈ 6.83 µM) | 2 µg/mL (≈ 3.41 µM) | 16 µg/mL (≈ 27.3 µM) | 2 µg/mL (≈ 3.41 µM) | 4 µg/mL (≈ 6.83 µM) | > 32 µg/mL |  |  |  | 16 µg/mL (≈ 27.3 µM) | 16 µg/mL (≈ 27.3 µM) |
| CN(C)c1cc(NC(=O)c2cccc(C(F)(F)F)c2)c(O)c2c1CC1CC3[C@H](N(C)C)C(=O)C(C(N)=O)=C(O)[C@@]3(O)C(=O)C1=C2O (some centres undefined) | 1 µg/mL (≈ 1.55 µM) | 1 µg/mL (≈ 1.55 µM) | 0.5 µg/mL (≈ 0.776 µM) | 1 µg/mL (≈ 1.55 µM) | 1 µg/mL (≈ 1.55 µM) | 1 µg/mL (≈ 1.55 µM) | > 32 µg/mL | > 32 µg/mL | > 32 µg/mL | > 32 µg/mL |  |  |
| CN(C)c1cc(NS(C)(=O)=O)c(O)c2c1CC1CC3[C@H](N(C)C)C(=O)C(C(N)=O)=C(O)[C@@]3(O)C(=O)C1=C2O (some centres undefined) | 0.25 µg/mL (≈ 0.454 µM) | 0.06 µg/mL (≈ 0.109 µM) | 0.12 µg/mL (≈ 0.218 µM) | 8 µg/mL (≈ 14.5 µM) | 0.12 µg/mL (≈ 0.218 µM) | 0.06 µg/mL (≈ 0.109 µM) | 8 µg/mL (≈ 14.5 µM) | 2 µg/mL (≈ 3.63 µM) | 2 µg/mL (≈ 3.63 µM) |  |  |  |
| CN(C)c1cc(NS(=O)(=O)c2ccccc2)c(O)c2c1CC1CC3[C@H](N(C)C)C(=O)C(C(N)=O)=C(O)[C@@]3(O)C(=O)C1=C2O (some centres undefined) | 4 µg/mL (≈ 6.53 µM) | 0.06 µg/mL (≈ 0.0979 µM) | 4 µg/mL (≈ 6.53 µM) | 4 µg/mL (≈ 6.53 µM) | 4 µg/mL (≈ 6.53 µM) | 0.06 µg/mL (≈ 0.0979 µM) | 16 µg/mL (≈ 26.1 µM) | 8 µg/mL (≈ 13.1 µM) | 16 µg/mL (≈ 26.1 µM) |  |  |  |
| CN(C)c1cc(NC(=O)CO)c(O)c2c1CC1CC3[C@H](N(C)C)C(=O)C(C(N)=O)=C(O)[C@@]3(O)C(=O)C1=C2O (some centres undefined) | 4 µg/mL (≈ 7.54 µM) | 2 µg/mL (≈ 3.77 µM) | 1 µg/mL (≈ 1.88 µM) | > 32 µg/mL | 0.5 µg/mL (≈ 0.942 µM) | 32 µg/mL (≈ 60.3 µM) | > 32 µg/mL |  |  |  | > 32 µg/mL | > 32 µg/mL |
| CN(C)CC(=O)Nc1cc(N(C)C)c2c(c1O)C(=O)C1=C(O)[C@]3(O)C(O)=C(C(N)=O)C(=O)[C@@H](N(C)C)C3CC1C2 (some centres undefined) | 0.12 µg/mL (≈ 0.215 µM) |  | 0.06 µg/mL (≈ 0.108 µM) | 0.5 µg/mL (≈ 0.897 µM) | 0.06 µg/mL (≈ 0.108 µM) | 0.06 µg/mL (≈ 0.108 µM) | 0.25 µg/mL (≈ 0.448 µM) |  |  |  | 0.12 µg/mL (≈ 0.215 µM) | 0.25 µg/mL (≈ 0.448 µM) |
| CN(C)c1cc(NC(=O)CNC2CCCC2)c(O)c2c1CC1CC3[C@H](N(C)C)C(=O)C(C(N)=O)=C(O)[C@@]3(O)C(=O)C1=C2O (some centres undefined) | 0.25 µg/mL (≈ 0.418 µM) |  | 0.12 µg/mL (≈ 0.201 µM) | 2 µg/mL (≈ 3.35 µM) | 0.25 µg/mL (≈ 0.418 µM) | 0.12 µg/mL (≈ 0.201 µM) | 0.25 µg/mL (≈ 0.418 µM) |  |  |  | 0.25 µg/mL (≈ 0.418 µM) | 0.25 µg/mL (≈ 0.418 µM) |
| CN(C)c1cc(NS(=O)(=O)c2cccs2)c(O)c2c1CC1CC3[C@H](N(C)C)C(=O)C(C(N)=O)=C(O)[C@@]3(O)C(=O)C1=C2O (some centres undefined) | 1 µg/mL (≈ 1.62 µM) | 0.25 µg/mL (≈ 0.404 µM) | 0.25 µg/mL (≈ 0.404 µM) | 2 µg/mL (≈ 3.23 µM) | 0.03 µg/mL (≈ 0.0485 µM) | 0.25 µg/mL (≈ 0.404 µM) | 32 µg/mL (≈ 51.7 µM) | 8 µg/mL (≈ 12.9 µM) | 16 µg/mL (≈ 25.9 µM) |  |  |  |
| CC(=O)Nc1nc(C)c(S(=O)(=O)Nc2cc(N(C)C)c3c(c2O)C(O)=C2C(=O)[C@]4(O)C(O)=C(C(N)=O)C(=O)[C@@H](N(C)C)C4CC2C3)s1 (some centres undefined) | 32 µg/mL (≈ 46.3 µM) | 4 µg/mL (≈ 5.79 µM) | 2 µg/mL (≈ 2.9 µM) | 32 µg/mL (≈ 46.3 µM) | 2 µg/mL (≈ 2.9 µM) | 1 µg/mL (≈ 1.45 µM) | > 32 µg/mL | > 32 µg/mL | > 32 µg/mL | 32 µg/mL (≈ 46.3 µM) |  |  |
| CN(C)c1cc(NC(=O)c2ccccc2F)c(O)c2c1CC1CC3[C@H](N(C)C)C(=O)C(C(N)=O)=C(O)[C@@]3(O)C(=O)C1=C2O (some centres undefined) | 4 µg/mL (≈ 6.73 µM) | 2 µg/mL (≈ 3.36 µM) | 1 µg/mL (≈ 1.68 µM) | 8 µg/mL (≈ 13.5 µM) | 1 µg/mL (≈ 1.68 µM) | 4 µg/mL (≈ 6.73 µM) | > 32 µg/mL | > 32 µg/mL | > 32 µg/mL |  |  |  |
| CN(C)c1cc(NS(=O)(=O)c2ccc(Cl)cc2)c(O)c2c1CC1CC3[C@H](N(C)C)C(=O)C(C(N)=O)=C(O)[C@@]3(O)C(=O)C1=C2O (some centres undefined) | 0.25 µg/mL (≈ 0.386 µM) | 0.12 µg/mL (≈ 0.185 µM) | 0.12 µg/mL (≈ 0.185 µM) | 1 µg/mL (≈ 1.55 µM) | 0.12 µg/mL (≈ 0.185 µM) | 0.06 µg/mL (≈ 0.0927 µM) | > 32 µg/mL | > 32 µg/mL | > 32 µg/mL |  |  |  |
| CN(C)c1cc(NC(=O)CCC2CCCC2)c(O)c2c1CC1CC3[C@H](N(C)C)C(=O)C(C(N)=O)=C(O)[C@@]3(O)C(=O)C1=C2O (some centres undefined) | 8 µg/mL (≈ 13.4 µM) | 8 µg/mL (≈ 13.4 µM) | 4 µg/mL (≈ 6.7 µM) | 8 µg/mL (≈ 13.4 µM) | 4 µg/mL (≈ 6.7 µM) | 8 µg/mL (≈ 13.4 µM) | > 128 µg/mL |  |  |  | > 128 µg/mL | > 128 µg/mL |
| CN(C)c1ccc(O)c2c1C[C@H]1C[C@H]3[C@H](N(C)C)C(O)=C(C(N)=O)C(=O)[C@@]3(O)C(O)=C1C2=O [MINOCYCLINE] | 8 µg/mL (≈ 17.5 µM) | 2 µg/mL (≈ 4.37 µM) | 0.03 µg/mL (≈ 0.0656 µM) | 0.25 µg/mL (≈ 0.546 µM) | 0.06 µg/mL (≈ 0.131 µM) | 2 µg/mL (≈ 4.37 µM) | 16 µg/mL (≈ 35 µM) | 0.25 µg/mL (≈ 0.546 µM) | 2 µg/mL (≈ 4.37 µM) | > 32 µg/mL |  |  |
| CN(C)c1cc(NC(=O)CNC(C)(C)C)c(O)c2c1C[C@H]1C[C@H]3[C@H](N(C)C)C(O)=C(C(N)=O)C(=O)[C@@]3(O)C(O)=C1C2=O [TIGECYCLINE] | 0.12 µg/mL (≈ 0.205 µM) |  | 0.25 µg/mL (≈ 0.427 µM) | 0.5 µg/mL (≈ 0.854 µM) | 0.25 µg/mL (≈ 0.427 µM) | 0.12 µg/mL (≈ 0.205 µM) | 0.5 µg/mL (≈ 0.854 µM) |  |  |  | 0.25 µg/mL (≈ 0.427 µM) | 0.12 µg/mL (≈ 0.205 µM) |
